Data on one compound can be found in ChEMBL document CHEMBL1123441, “Carrier-linked primaquine in the chemotherapy of malaria” (J Med Chem, 1986).

For series [1], the system named is Mus musculus. In words: Free and protein-conjugated compound is evaluated for curative effect, at the 11 mg/kg. In kind it is functional. The essentials:
(§1)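 Female A/J mice (~20 g, groups of 6–8) inoculated via tail vein with 10^4 Plasmodium berghei sporozoites. Drug, conjugate or carrier alone in 0.5 mL PBS given intravenously 2–3 h later; doses as mg primaquine base/kg. Giemsa-stained thin blood smears were read up to day 12, and mice without parasitemia by day 12 were scored cured. An untreated control group was run per experiment. CPD50 came from probit-transformed dose–response data, with results pooled from at least two experiments.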

The subject of series [2] is Mus musculus. The experiment in a line: Free and protein-conjugated compound is evaluated for curative effect, at the 7 mg/kg. The series is classed as functional. The essentials: as §1
Series [3] is filed under the species Mus musculus. In words: Compound is evaluated for therapeutic efficacy. The settings on record: in vivo. The series is classed as ADME, organism-based. The essentials:
as §1

For series [4], the system named is Mus musculus. In words: Free and protein-conjugated compound is evaluated for curative effect, at the 14.5 mg/kg. The series is classed as functional. The essentials: as §1
A short description of series [5]: Ratio of LD50 (lethal toxicity in mice) to that of CPD50 (therapeutic efficacy). In kind it is organism-based. The settings on record: mouse, in vivo. In outline: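 Therapeutic index as LD50/CPD50 (mg primaquine base/kg). LD50 came from probit analysis of deaths after intravenous dosing of noninfected mice, groups of eight. CPD50 came from probit analysis of cure (no parasitemia by day 12) in A/J mice given intravenous drug 2–3 h after intravenous inoculation of 10^4 P. berghei sporozoites.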

Series [6] deals with Mus musculus. The experiment in a line: Free and protein-conjugated compound is evaluated for curative effect, at the 8 mg/kg. In kind it is functional. The essentials:
as §1

Series [7] relates to Mus musculus. In words: Free and protein-conjugated compound is evaluated for curative effect, at the 9.5 mg/kg. In kind it is functional. The essentials:
as §1

Series [8] has as its system Mus musculus. The experiment in a line: (§2) Compound is evaluated for acute lethal toxicity by intravenous administration. The series is classed as organism-based. The note with it: in vivo. In outline:
(§3)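 Noninfected mice in groups of eight, given a single intravenous injection of varying doses (mg primaquine base/kg) of free or protein-coupled drug. Highest conjugate dose was limited by solubility.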

The nature of series [9]: as §2. The note with it: mouse, in vivo. The series is classed as organism-based. The essentials:
as §3

“And” between values parts separate entries of the source, which are not always exact repeats. Identical values can stand only once.

Take `COc1cc(NC(C)CCCN)c2ncccc2c1` (centres undefined) [PRIMAQUINE]: the Cure came to 20% with Mus musculus [1]; 0% in the series on Mus musculus [2]; 69% in the series on Mus musculus [4]; 13% with Mus musculus [6]; 13% with Mus musculus [7]. The CPD50 in the series filed under Mus musculus [3] was 13 mg/kg and 20 mg/kg. Also, the selectivity ratio in series [5] came out at 1.2. In addition, in the series with Mus musculus [8], the LD10 was 13 mg/kg. In [9], this compound gave an LD50 of 16 mg/kg.

A word on the LD50: it is the dose expected to kill half of the subjects tested. Higher therefore signals lower toxicity.
